Experimental data gathered from unrelated publications.
Protocols differ between the studies behind these lines.
Effect on: cell growth or viability

| Structure (SMILES) | cell line | assay | setting | endpoint | value |
| --- | --- | --- | --- | --- | --- |
| CCC(=CCc1c(O)cc2c(c1O)C(=O)C[C@H](c1ccccc1O)O2)CC | HeLa | MTT | 120 µM, 48 h | inhibition | 81.5% |
| CCOc1ccc(-c2cc(C(=O)O)c(-c3ccc(Cl)cc3)o2)cc1 | U2OS | MTT | 48 h | EC50 | 48 µM |
| Cc1c(Cl)c(=O)oc2cc(OCCCCSC#N)ccc12 | HeLa | SRB | – | GI50 | 6.2 µM |
| Cc1nc(NC(=O)N2CCC[C@H]2C(N)=O)sc1-c1ccnc(C(C)(C)C(F)(F)F)c1 | Detroit 562 | ATP luminescence | 5 days | EC50 | 29.4 µM |
| Cc1nc(Nc2ncc(C(=O)Nc3c(C)cccc3Cl)s2)cc(N2CC[C@H](O)C2)n1 | P3HR-1 | ATP luminescence | 10 µM, 72 h | inhibition | 51% |
| CCC(=CCc1c(O)cc2c(c1O)C(=O)CC(c1ccc(O)cc1)O2)CC (stereo in doubt) | HeLa | MTT | 6.25 µM, 48 h | inhibition | 9.54% |
| C=C(NC(=O)C(=C)NC(=O)c1csc(C2=N[C@@H]3c4csc(n4)[C@H]4NC(=O)c5csc(n5)[C@H]([C@](C)(O)[C@@H](C)O)NC(=O)[C@H]5CSC(=N5)/C(=C/C)NC(=O)[C@H]([C@@H](C)O)NC(=O)c5csc(n5)[C@]3(CC2)NC(=O)[C@H](C)NC(=O)C(=C)NC(=O)[C@H](C)NC(=O)[C@H]([C@@H](C)CC)N[C@@H]2C=Cc3c([C@H](C)O)cc(nc3[C@H]2O)C(=O)O[C@@H]4C)n1)C(N)=O | NCI-H1792 | – | – | EC50 | 3.2 µM |
| N#CSCc1cc(=O)oc2cc(O)ccc12 | HeLa | SRB | – | GI50 | 3.7 µM |
| CCOc1ccc(C(=O)CC(SCc2ccc(Cl)cc2)C(=O)OC)cc1 (centres unmarked) | U2OS | MTT | 48 h | EC50 | 15.7 µM |
| O=c1[nH]cc(F)c(=O)[nH]1 | HeLa | SRB | – | GI50 | 4.4 µM |
| CCOc1cccc(C(=O)CC(SCc2cccc(Br)c2)C(=O)O)c1 (centres unmarked) | U2OS | MTT | 48 h | EC50 | 98 µM |
